# Screens from PubChem.
# CHOP inh = blocks CHOP induction under ER stress; CHO-K1 CHOP-promoter luciferase, tunicamycin-induced, 15-18 h; inhibition, % at 10 µM; actives 3.8% (n = 220,000);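 active = compounds that reduced the stress-induced luciferase reporter signal by more than about 70% of percent inhibition, limit read from the data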;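 also: 0% = tunicamycin plus vehicle and 100% = wells without tunicamycin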
# Dynein transport = blocks dynein driven cargo transport along microtubules. 3617.4 mouse cells, GR-EGFP nuclear translocation imaging; test concentration mostly 20 µM; stimulated with dexamethasone, 1 µM; stronger effect = lower value. z-score, hits read low. actives 0.47% (n = 220,000);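 active = plate z-score of nuclear minus cytoplasmic receptor signal below a set negative limit, without overly bright fluorescence or cell loss, cut at about -3.5 in these data, passing the limit was not always enough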;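 also: z-score of nuclear minus cytoplasmic ring GR-EGFP intensity difference per well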
#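 Schedule: 48 h induction, then 1 h compound, then 30 min agonist, 37 °C. Buffer or medium: tetracycline-free induction medium containing charcoal-stripped FBS. Reagent: 1.0 µM final dexamethasone stimulus. Evaluation: nuclear versus cytoplasmic GR-EGFP signal, averaged per well. Signal: high-content fluorescence imaging after fixation.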
# T cruzi inh = T. cruzi replication inhibition. T. cruzi beta-gal in NIH3T3, luminescence, 90 h. inhibition, % (concentration not given with the values). actives 1.4% (n = 300,000). AID 1885;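 active = mean inhibition across valid replicates above about 55%, limit read from the data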;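 also: signal also drops with host cell toxicity which is not excluded here; 0% = plate median of DMSO wells and 100% = zero luminescence signal; higher percent means less beta-gal luminescence so fewer parasites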
#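 System: NIH/3T3 fibroblasts plus reporter T. cruzi. Medium: DMEM plus 2% FBS. Probe or stimulus: 5000 reporter trypomastigotes per well. Compound: single 50 nL compound addition per well in DMSO. Incubation: co-culture of at least 90 h after 3 h attachment. Detection: GalScreen β-gal luminescence, detergent lysis, 60 min. Evaluation: parasite load inhibition, %.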
# UPR CHOP act = apoptotic UPR (CHOP) activation. CHO-CHOP luciferase reporter, luminescence; percent of tunicamycin response over DMSO baseline. activation, % at 10 µM. actives 0.34% (n = 330,000). AID 449763;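 active = at 10 µM dose, activation of 40% or more, normalized to positive control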;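 also: 100% = tunicamycin at 10 µg/mL and 0% = DMSO alone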
#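 Test system: CHO CHOP reporter cells. Input: 500 CHO-CHOP cells per well. Medium: F12 with 10% FBS. Technique: luciferase luminescence. Measure: percent activation relative to tunicamycin control. Dosing: 10 µM compound, 0.5% DMSO. Timing: 16-18 h cell attachment, then 6 h compound exposure, 37 °C.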
# XBP1 UPR activ = activators of adaptive arm of unfolded protein response (XBP1) | CHO-XBP1 luciferase reporter, IRE1-XBP1 UPR activation, luminescence; percent of tunicamycin response, DMSO as zero | activation, % at 20 µM | actives 0.33% (n = 330,000);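 active = versus positive control, 20 µM dose yields 30% or more activation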;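 also: 100% = tunicamycin at 10 µg/mL and 0% = DMSO only wells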
#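 Material: CHO cell line with stable XBP1 luciferase reporter; buffer or medium: F12 medium containing 10% fetal bovine serum; compound: single point, 20 µM final compound, 1% DMSO; incubation: 6 h treatment, 37 °C; measured by: glow luminescence from Steady-Glo reagent; evaluation: activation, % of tunicamycin; control set: tunicamycin high, DMSO low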
# Lmaj promast = inhibitors of Leishmania major promastigote growth; Leishmania major promastigotes, resazurin fluorescence viability; inhibition, % at 10 µM; actives 9% (n = 200,000); AID 1063; in the data active = inhibition above about 50%;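 also: promastigotes grown with compound for 44 hours at 28 °C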
# Starred values were filed as active, the others as inactive; . = no result given. The sample as a whole holds a higher share of hits than the screen did.
SMILES,CHOP inh,Dynein transport,T cruzi inh,UPR CHOP act,XBP1 UPR activ,Lmaj promast
CCOc1ncccc1C(=O)OCCCC(=O)c1ccc(Br)cc1,.,.,.,1,-1,.
CCCCN(Cc1ccccc1)C1CCN(Cc2ccccc2)CC1,.,.,12,2,-3,.
Cc1ccc(-c2csc(=Nc3cccnc3)n2CCCN2CCCC2=O)cc1C,19,-0.97,-55,-2,1,19
CCCOc1ccc2cc(-c3ccccn3)c(=O)oc2c1,71*,-0.086,-17,-9,-6,-3
O=C(Nc1cc2c3c(c1)CC(=O)N3CCC2)c1ccc(Cl)cc1,.,.,0,4,1,.
COc1ccc(C(=O)/C=C/Sc2nc3ccccc3o2)cc1,82*,-1.9,-3,-3,-8,.
CCCc1n(CC)c2ccccc2[n+]1CC(O)COC1CCCCC1 (configuration not stated),0,-0.43,47,1,0,97*
CSc1ncccc1C(=O)Nc1nc2c(C)cccc2s1,86*,-0.24,-8,3,1,69*
O=C(Nc1cccc(Cl)c1)Nc1cc(S(=O)(=O)N2CCCCC2)ccc1Cl,87*,-0.6,55*,15,16,32
Cc1cc(NC(=O)CSc2nc3c(c(=O)n2C)SCC3)no1,.,.,-7,4,-4,.
C=CCONC(=O)c1cc(OCC(F)(F)F)ccc1OCC(F)(F)F,71*,-1,-7,-2,1,-1
COc1ccccc1NCC(=O)N/N=C/c1c(O)ccc2ccccc12,.,.,-5,0,-4,.
COc1ccc(F)cc1C1=CC(=O)C[C@H](c2ccc3c(c2)OCO3)C1,.,.,.,1,2,.
Cc1ccc(C(=O)OCC(=O)Nc2sccc2C(N)=O)cc1NC(=O)c1ccco1,72*,0.21,0,1,3,14
Cc1c(Cl)c([N+](=O)[O-])nn1CCCC(=O)N(Cc1ccccc1)Cc1ccccc1,73*,1.4,64*,3,-2,4
S=c1[nH]nc(-c2cccnc2)n1C1CCCCC1,14,-0.18,-12,0,-2,53*
CN(CCOc1ccccc1)C(=S)Nc1ccc(OC(F)F)cc1,.,.,-11,4,1,.
CC1CN(C(=O)/C=C/c2ccc([N+](=O)[O-])s2)CC(C)O1 (configuration not stated),-35,-0.14,-4,0,-3,82*
O=C(Nc1nc2ccc(S(=O)(=O)N3CCCC3)cc2s1)c1ccccn1,8,-0.44,64*,6,9,99*
O=C(Nc1ccccc1)C(=O)Nc1ccc2c(c1)N(C(=O)C1CC1)CCC2,.,.,2,-1,1,.
CC1CCCCN1C(=O)/C(=C\c1ccccc1)c1ccccc1 (configuration not stated),88*,0.0069,-19,2,-1,9
O=C(NCC(c1cccnc1)N1CCN(c2ccccc2F)CC1)C1CCCCC1 (configuration not stated),23,-0.37,-13,2,6,71*
COc1ccc(C(=O)NC(=S)Nc2ccc(CN3CCCCC3)cc2)cc1Cl,-30,-0.56,51,1,-1,99*
COc1ccc(OCC(=O)OCC(=O)Nc2ccc3[nH]c(=O)[nH]c3c2)cc1,.,.,.,-1,0,.
Cc1ccccc1CC1(CO)CCCN(Cc2ccc(C#CC(C)(C)O)cc2)C1 (configuration not stated),36,0.13,36,1,-3,85*
SMILES,CHOP inh,Dynein transport,T cruzi inh,UPR CHOP act,XBP1 UPR activ,Lmaj promast
COc1ccc(-c2cc(C(=O)N/N=C(\C)c3cccnc3)c3ccccc3n2)c(OC)c1,.,.,16,-1,-3,.
CC1CC1C(=O)OCC(=O)NNC(=O)c1ccc([N+](=O)[O-])cc1 (configuration not stated),.,.,.,-1,-2,.
Cc1c(C(=O)N(CCO)Cc2ccccc2)oc2c(F)cccc12,.,.,-1,1,7,.
CCCCCC(=O)Nc1cccc(C2=NOC3(C2)C[C@@H](C(N)=O)N(C(=O)c2ccc(Cl)cc2)C3)c1 (some centres not stated),9,-0.61,60*,0,0,.
COC(=O)c1ccc(-c2ccc(OC)c([C@H]3[C@H]4C=CC[C@@H](C)[C@@H]4C(=O)N3Cc3ccccc3)c2)cc1,21,-0.46,47,1,1,.
COc1ccc(CN2CCCCC2c2cccnc2)c(OC)c1C (configuration not stated),.,0.54,24,0,-2,70*
O=C(CN1CCSCC1)N/N=C/c1ccccc1F,-8,3,-7,1,0,-2
NS(=O)(=O)c1ccc(CNC(=O)c2ccc3c(=O)n4c(nc3c2)CCC4)cc1,.,.,4,0,2,.
COc1ccc(NC(=O)C2CC(=O)N(c3ccccc3Cl)C2)c(OC)c1 (configuration not stated),.,.,3,-1,-6,.
Cc1c(OC(C)C(=O)NCc2ccncc2)ccc2c3c(c(=O)oc12)CCCC3 (configuration not stated),.,.,1,-2,-6,.
Cc1ccc(C(C(=O)Nc2ccc3c(c2)OCO3)N(C)C(=O)/C=C\c2ccc3c(c2)OCO3)cc1 (configuration not stated),8,-0.13,4,3,0,87*
CC(C)COCc1ccc(O)c2ncccc12,64,0.14,52,28,11,100*
NS(=O)(=O)c1cnccc1NCCc1ccccc1,.,.,-17,1,-1,.
CCN(CC)S(=O)(=O)c1cc(C(=O)OCC(=O)Nc2ccc(-c3nc4ccc(C)cc4s3)cc2)ccc1F,36,0.011,-2,-3,-2,-7
O=C(Nc1nc2cc3c(cc2s1)OCCO3)c1ccncc1,1,0.13,.,4,2,95*
Cc1ccccc1C(=O)NC(=S)Nc1sc2c(c1C#N)CCC(C)C2 (configuration not stated),26,0.8,18,-1,0,-3
Cc1ccccc1C(=O)N/N=C/c1ccc([N+](=O)[O-])s1,59,0.73,50,-4,0,100*
COC(=O)c1sc(-c2ccccc2)cc1NC(=O)C1CC1,4,-0.61,5,-1,1,4
